Assay results: ChEMBL document CHEMBL3745596, “Chlorophenoxy aminoalkyl derivatives as histamine H(3)R ligands and antiseizure agents” (Bioorg Med Chem, 2016)
Calls of active or inactive are those of the source.

Columns and labels:
Histamine H3 receptor = Histamine H3 receptor (Homo sapiens, UniProt Q9Y5N1); experiment: Displacement of [3H]-Nalpha-methylhistamine from human recombinant histamine H3 receptor expressed in HEK293 cells after 90 mins; type: cell-based
Mus musculus [1] = experiment: Anticonvulsant activity in CF1 albino mouse assessed as protection against maximal electroshock-induced seizure at 3 mg/kg, ip after 0.5 hrs; type: functional, organism-based
How it was run: (§1)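 Male CF-1 mice dosed ip as suspension in 0.5% methylcellulose. Corneal electrodes deliver 60 Hz alternating current, 50 mA for […], after a drop of 0.5% tetracaine HCl in 0.9% NaCl per eye. Protection means abolition of hindlimb tonic extension; scored as protected/tested, or ED50 with 95% confidence interval.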

Mus musculus [2] = experiment: Anticonvulsant activity in CF1 albino mouse assessed as protection against maximal electroshock-induced seizure at 10 mg/kg, ip after 0.5 hrs; type: functional, organism-based; how it was run: as §1
Mus musculus [3] = experiment: Anticonvulsant activity in CF1 albino mouse assessed as protection against maximal electroshock-induced seizure at 30 mg/kg, ip after 0.5 hrs; type: functional, organism-based; how it was run: as §1
Mus musculus [4] = experiment: Anticonvulsant activity in CF1 albino mouse assessed as protection against maximal electroshock-induced seizure at 30 mg/kg, ip after 4 hrs; type: functional, organism-based; how it was run: as §1
Mus musculus [5] = experiment: Anticonvulsant activity in CF1 albino mouse assessed as protection against maximal electroshock-induced seizure at 100 mg/kg, ip after 0.5 hrs; type: functional, organism-based; how it was run: as §1
Mus musculus [6] = experiment: Anticonvulsant activity in CF1 albino mouse assessed as protection against maximal electroshock-induced seizure at 100 mg/kg, ip after 4 hrs; type: functional, organism-based; how it was run: as §1
Mus musculus [7] = experiment: Anticonvulsant activity in CF1 albino mouse assessed as protection against subcutaneous pentetrazole-induced seizure at 30 mg/kg, ip after 0.5 hrs; type: functional, organism-based
How it was run: (§2)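 Male CF-1 mice, ip in 0.5% methylcellulose; pentetrazole at CD97 (85 mg/kg) injected subcutaneously in a loose fold of neck skin. Observed 30 min; absence of even a threshold seizure (single clonic spasm lasting at least 5 s) counted as protection. Scored protected/tested, or ED50.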

Mus musculus [8] = experiment: Anticonvulsant activity in CF1 albino mouse assessed as protection against subcutaneous pentetrazole-induced seizure at 30 mg/kg, ip after 4 hrs; type: functional, organism-based; how it was run: as §2
Mus musculus [9] = experiment: Anticonvulsant activity in CF1 albino mouse assessed as protection against subcutaneous pentetrazole-induced seizure at 100 mg/kg, ip after 0.5 hrs; type: functional, organism-based; how it was run: as §2
Mus musculus [10] = experiment: Anticonvulsant activity in CF1 albino mouse assessed as protection against subcutaneous pentetrazole-induced seizure at 100 mg/kg, ip after 4 hrs; type: functional, organism-based; how it was run: as §2
Mus musculus [11] = experiment: Neurotoxicity in CF1 albino mouse at 3 mg/kg, ip after 0.5 hrs by rotarod test; type: toxicity, organism-based; conditions: in vivo
How it was run: (§3)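 Rotarod neurotoxicity in male albino CF-1 mice dosed ip with compound suspended in 0.5% methylcellulose. Animal placed on a 1 inch diameter knurled plastic rod rotating at 6 rpm. Neurotoxicity scored when the animal falls off three times within 1 min. Readout is number of animals toxic/number tested at the stated time after dosing. TD50 with 95% confidence interval from the quantitative study.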

Mus musculus [12] = experiment: Neurotoxicity in CF1 albino mouse at 10 mg/kg, ip after 0.5 hrs by rotarod test; type: toxicity, organism-based; conditions: in vivo
How it was run: (§4)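 Rotarod neurotoxicity in male CF-1 mice dosed ip as 0.5% methylcellulose suspension: mouse placed on 1 inch knurled rod rotating at 6 rpm; toxicity when the animal falls off three times within 1 min, with other signs noted. Scored as toxic/tested at 0.5 h and 4 h.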

Mus musculus [13] = experiment: Neurotoxicity in CF1 albino mouse at 30 mg/kg, ip after 0.5 hrs by rotarod test; type: toxicity, organism-based; conditions: in vivo; how it was run: as §3
Mus musculus [14] = experiment: Neurotoxicity in CF1 albino mouse at 30 mg/kg, ip after 4 hrs by rotarod test; type: toxicity, organism-based; conditions: in vivo; how it was run: as §3
Mus musculus [15] = experiment: Neurotoxicity in CF1 albino mouse at 100 mg/kg, ip after 4 hrs by rotarod test; type: toxicity, organism-based; conditions: in vivo; how it was run: as §3
Mus musculus [16] = experiment: Neurotoxicity in CF1 albino mouse assessed as death at 300 mg/kg, ip after 0.5 hrs by rotarod test; type: toxicity, organism-based; conditions: in vivo
How it was run: (§5)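 Male albino CF-1 mice dosed ip with compound suspended in 0.5% methylcellulose, then placed on a 1-inch knurled plastic rod turning at 6 rpm. A fall three times within 1 min counted as neurotoxicity. Observations were made at 0.5 h and 4 h after dosing. Result given as animals showing toxicity per animals tested, with the kind of toxicity recorded.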

Mus musculus [17] = experiment: Neurotoxicity in CF1 albino mouse at 300 mg/kg, ip after 4 hrs by rotarod test; type: toxicity, organism-based; conditions: in vivo; how it was run: as §3
Mus musculus [18] = experiment: Neurotoxicity in CF1 albino mouse assessed as unable to grasp rotarod at 100 mg/kg, ip after 0.5 hrs by rotarod test; type: toxicity, organism-based; conditions: in vivo; how it was run: as §4
Rattus norvegicus = experiment: Anticonvulsant activity in Sprague-Dawley rat assessed as protection against maximal electroshock-induced seizure at 30 mg/kg, po; type: functional
Mus musculus [19] = experiment: Anticonvulsant activity in CF1 albino mouse assessed as protection against 6 Hz-psychomotor-induced seizure at 50 mg/kg, ip after 0.25 hrs; type: functional, organism-based
How it was run: (§6)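 Male CF-1 mice, ip suspension in 0.5% methylcellulose. Corneal stimulation 0.2 ms monopolar rectangular pulses at 6 Hz, 32 mA for 3 s via constant-current device; mice without minimal clonic phase seizure counted protected. Groups of four; read at 0.25, 0.5, 1, 2, 4 h; result as protected/tested.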

Mus musculus [20] = experiment: Anticonvulsant activity in CF1 albino mouse assessed as protection against 6 Hz-psychomotor-induced seizure at 50 mg/kg, ip after 0.5 hrs; type: functional, organism-based; how it was run: as §6
Mus musculus [21] = experiment: Anticonvulsant activity in CF1 albino mouse assessed as protection against 6 Hz-psychomotor-induced seizure at 50 mg/kg, ip after 1 hr; type: functional, organism-based; how it was run: as §6
Mus musculus [22] = experiment: Anticonvulsant activity in CF1 albino mouse assessed as protection against 6 Hz-psychomotor-induced seizure at 50 mg/kg, ip after 4 hrs; type: functional, organism-based; how it was run: as §6
Mus musculus [23] = experiment: Neurotoxicity in CF1 albino mouse at 50 mg/kg, ip after 0.5 hrs by rotarod test; type: toxicity, organism-based; conditions: in vivo; how it was run: as §3
Mus musculus [24] = experiment: Neurotoxicity in CF1 albino mouse at 50 mg/kg, ip after 1 hr by rotarod test; type: toxicity, organism-based; conditions: in vivo; how it was run: as §3
Mus musculus [25] = experiment: Neurotoxicity in CF1 albino mouse at 50 mg/kg, ip after 2 hrs by rotarod test; type: toxicity, organism-based; conditions: in vivo; how it was run: as §3
Mus musculus [26] = experiment: Neurotoxicity in CF1 albino mouse at 50 mg/kg, ip after 4 hrs by rotarod test; type: toxicity, organism-based; conditions: in vivo; how it was run: as §3
Mus musculus [27] = experiment: Neurotoxicity in CF1 albino mouse assessed as unable to grasp rotarod, death and loss of righting reflux at 100 mg/kg, ip after 0.5 hrs by rotarod test; type: toxicity, organism-based; conditions: in vivo; how it was run: as §5
Mus musculus [28] = experiment: Neurotoxicity in CF1 albino mouse assessed as vocalization at 30 mg/kg, ip after 0.5 hrs by rotarod test; type: toxicity, organism-based; conditions: in vivo; how it was run: as §4
Mus musculus [29] = experiment: Neurotoxicity in CF1 albino mouse assessed as death at 100 mg/kg, ip after 0.5 hrs by rotarod test; type: toxicity, organism-based; conditions: in vivo; how it was run: as §5

Chain of Histamine H3 receptor (Q9Y5N1 whole entry): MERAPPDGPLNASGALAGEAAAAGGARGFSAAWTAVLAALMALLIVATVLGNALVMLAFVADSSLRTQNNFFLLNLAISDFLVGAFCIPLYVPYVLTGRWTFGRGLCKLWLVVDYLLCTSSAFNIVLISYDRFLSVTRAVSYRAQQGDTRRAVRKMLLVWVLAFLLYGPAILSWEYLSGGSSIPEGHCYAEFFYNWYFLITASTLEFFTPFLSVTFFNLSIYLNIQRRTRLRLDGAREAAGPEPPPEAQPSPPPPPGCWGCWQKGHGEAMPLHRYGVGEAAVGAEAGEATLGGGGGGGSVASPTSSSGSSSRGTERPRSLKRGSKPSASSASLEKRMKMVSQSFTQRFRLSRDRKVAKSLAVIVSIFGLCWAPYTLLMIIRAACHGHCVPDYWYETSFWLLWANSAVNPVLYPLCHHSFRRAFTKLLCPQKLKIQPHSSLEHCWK

| Compound | Ki (Histamine H3 receptor) [µM] | Activity (Mus musculus [1]) | Activity (Mus musculus [2]) | Activity (Mus musculus [3]) | Activity (Mus musculus [4]) | Activity (Mus musculus [6]) | Activity (Mus musculus [7]) | Activity (Mus musculus [8]) | Activity (Mus musculus [9]) | Activity (Mus musculus [10]) | Activity (Mus musculus [11]) | Activity (Mus musculus [12]) | Activity (Mus musculus [13]) | Activity (Mus musculus [14]) | Activity (Mus musculus [15]) | Activity (Mus musculus [16]) | Activity (Mus musculus [17]) | other results |
| --- | --- | --- | --- | --- | --- | --- | --- | --- | --- | --- | --- | --- | --- | --- | --- | --- | --- | --- |
| CC1CCCN(CCCCCCOc2cccc(Cl)c2)C1.O=C(O)C(=O)O (stereo unspecified) | 0.174 | inactive | inactive | Active | inactive | Active | inactive | inactive | inactive | inactive | Non-toxic | Non-toxic | Non-toxic | Non-toxic | Non-toxic | Toxic | Non-toxic | Activity (Mus musculus [5]): Active; Activity (Mus musculus [18]): Toxic; Activity (Rattus norvegicus): inactive; Activity (Mus musculus [19]): inactive; Activity (Mus musculus [20]): inactive; Activity (Mus musculus [21]): inactive; Activity (Mus musculus [22]): inactive; Activity (Mus musculus [23]): Non-toxic; Activity (Mus musculus [24]): Non-toxic; Activity (Mus musculus [25]): Non-toxic; Activity (Mus musculus [26]): Non-toxic |
| Clc1ccc(OCCCCCN2CCCCCC2)cc1.O=C(O)C(=O)O | 0.371 | inactive | inactive | Active | inactive | Active | inactive | inactive | inactive | inactive | Non-toxic | Non-toxic | Non-toxic | Non-toxic | Non-toxic | Toxic | Non-toxic | Activity (Mus musculus [27]): Toxic |
| CC1CCN(CCCCCOc2ccc(Cl)cc2)CC1.O=C(O)C(=O)O | 0.8 | inactive | inactive | Active | Active |  | inactive | inactive |  |  | Non-toxic | Non-toxic |  | Non-toxic | Non-toxic | Toxic | Non-toxic | Activity (Mus musculus [28]): Toxic; Activity (Mus musculus [29]): Toxic |
